Results reported in ChEMBL document CHEMBL4706506 (Eur J Med Chem, 2020).
pIC50: −log10 of the molar value. Active and inactive are the calls of the source. The rule behind the calls is not given here.

What was measured:
[1] = test system: HCT-116; assay: Antiproliferative activity against human HCT-116 cells assessed as inhibition of cell proliferation measured after 48 hrs by CCK-8 assay; assay type: functional, cell-based; conditions: HCT-116, 48 h
Outline: (§1)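 RPMI-1640 with 10% FBS, 37 °C, 5% CO2. Cells seeded at 1-3 × 10^4/well and exposed to 0.00098–64 μM (nine 4-fold steps) or 0.1% DMSO vehicle for 48 h. CCK-8 then added for 4 h; absorbance read at 450 nm. IC50 taken from dose–response curves; mean ± SD of three independent experiments.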

[2] = test system: B16-F0; assay: Antitumour activity against mouse B16-F0 cells transplanted in C57/BL mouse assessed as decrease in tumour weight at 10 mg/kg, ip measured after 16 days in relative to control; assay type: functional; set-up: scale not given: the % may be the effect or the level left; conditions: time 16 day
[3] = Toxicity in C57/BL mouse […] with mouse B16-F0 cells assessed as liver histology at 10 to 20 mg/kg, ip measured after 16 days by H and E staining method in relative to control; assay type: organism-based; conditions: in vivo, 384 h, dose 10-20 mg/kg, time 16 day
[4] = test system: A549; assay: Antiproliferative activity against human A549 cells assessed as inhibition of cell proliferation measured after 48 hrs by CCK-8 assay; assay type: functional, cell-based; conditions: A549, 48 h; outline: as §1
[5] = Metabolic stability in human liver microsomes assessed as half life in presence of NADPH at 0.5 uM measured after 4 hrs by LC/MS method; assay type: ADME, Microsome
[6] = test system: MCF7; assay: Inhibition of cell migration in human MCF7 cells measured after 24 hrs by phase contrast microscopy based wound healing assay relative to control; assay type: functional; conditions: dose 10-40 nM
Outline: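 Confluent MCF-7 monolayers, grown 24 h, scratched with a pipette tip and washed with PBS. Medium with 0, 10, 20 or 40 nM compound added. Wounds photographed by phase contrast at 0 and 24 h; migration distance measured manually.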

[7] = test system: B16-F0; assay: Antiproliferative activity against mouse B16-F0 cells assessed as inhibition of cell proliferation measured after 48 hrs by CCK-8 assay; assay type: functional, cell-based; conditions: B16F0, 48 h; outline: as §1
[8] = Binding affinity to pig brain tubulin at 37 degree C without preincubation; assay type: tissue-based, Sus scrofa
Outline: (§2)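 Porcine brain tubulin purified by three assembly/disassembly cycles and phosphocellulose chromatography. Mixed with graded compound concentrations in PEM (100 mM PIPES, 1 mM EGTA, 1 mM MgCl2) with 1 mM GTP and 5% glycerol. Polymerization followed at 37 °C by light scattering at 340 nm; variants ran at 30 °C, or with 5 min preincubation before GTP addition. IC50 reported.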

[9] = Inhibition of pig brain tubulin polymerization measured by light scattering based spectrophotometer method; assay type: tissue-based, Sus scrofa; outline: as §2
[10] = Toxicity in C57/BL mouse […] with mouse B16-F0 cells assessed as kidney histology at 10 to 20 mg/kg, ip measured after 16 days by H and E staining method in relative to control; assay type: organism-based; conditions: in vivo, 384 h, dose 10-20 mg/kg, time 16 day
[11] = test system: B16-F0; assay: Induction of microtubule destabilization in mouse B16-F0 cells assessed as short and wrapped structure at 40 nM measured after 6 hrs by DAPI staining based immunofluorescent assay relative to control; assay type: cell-based
Outline: (§3)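 Fixed in 4% paraformaldehyde, permeabilized with 0.5% Triton X-100 for 15 min, goat serum blocked. Anti-tubulin antibody 2 h at 4 °C, then fluorescent secondary antibody and DAPI nuclear counterstain. Imaged by confocal microscopy.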

[12] = Metabolic stability in mouse liver microsomes assessed as half life in presence of NADPH at 0.5 uM measured after 4 hrs by LC/MS method; assay type: ADME, Microsome
[13] = Binding affinity to pig brain tubulin at 30 degree C without preincubation; assay type: tissue-based, Sus scrofa; outline: as §2
[14] = Binding affinity to pig brain tubulin at 37 degree C preincubated for 5 mins; assay type: tissue-based, Sus scrofa; outline: as §2
[15] = test system: MCF7; assay: Antiproliferative activity against human MCF7 cells assessed as inhibition of cell proliferation measured after 48 hrs by CCK-8 assay; assay type: functional, cell-based; conditions: MCF7, 48 h
[16] = test system: HeLa; assay: Antiproliferative activity against human HeLa cells assessed as inhibition of cell proliferation measured after 48 hrs by CCK-8 assay; assay type: functional, cell-based; outline: as §1
[17] = test system: B16-F0; assay: Antitumour activity against mouse B16-F0 cells transplanted in C57/BL mouse assessed as decrease in tumour volume at 10 mg/kg, ip measured after 16 days in relative to control; assay type: functional; set-up: scale not given: the % may be the effect or the level left; conditions: time 16 day
[18] = test system: B16-F0; assay: Antitumour activity against mouse B16-F0 cells transplanted in C57/BL mouse assessed as decrease in tumour volume at 20 mg/kg, ip measured after 16 days in relative to control; assay type: functional; set-up: scale not given: the % may be the effect or the level left; conditions: time 16 day
[19] = test system: B16-F0; assay: Inhibition of tubulin polymerization in mouse B16-F0 cells at 40 nM measured after 6 hrs by DAPI staining based immunofluorescent assay relative to control; assay type: cell-based; outline: as §3
[20] = test system: MCF7; assay: Induction of cell cycle arrest in human MCF7 cells assessed as accumulation of cells at G2/M phase measured after 48 hrs by FACS Calibur flow cytometry in relative to control; assay type: functional, cell-based
Outline: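 MCF-7 cells plated for 24 h, then exposed to compound (5 or 10 nM; DMSO control) for 48 h. Fixed in 70% ethanol at 4 °C for 12 h, then RNase A and propidium iodide staining for 30 min. DNA content measured by flow cytometry.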

[21] = test system: B16-F0; assay: Antitumour activity against mouse B16-F0 cells transplanted in C57/BL mouse assessed as decrease in tumour weight at 20 mg/kg, ip measured after 16 days in relative to control; assay type: functional; set-up: scale not given: the % may be the effect or the level left; conditions: time 16 day
[22] = Toxicity in C57/BL mouse […] with mouse B16-F0 cells assessed as body weight loss at 10 to 20 mg/kg, ip measured after 16 days in relative to control; assay type: organism-based; conditions: in vivo, 384 h, dose 10-20 mg/kg, time 16 day
[23] = test system: B16-F0; assay: Inhibition of tubulin polymerization in mouse B16-F0 cells at 160 nM measured after 6 hrs by DAPI staining based immunofluorescent assay relative to control; assay type: cell-based; conditions: dose 40.0 nM, in the assay text read “at 40 nM” for “at 160 nM”; outline: as §3

Structure (SMILES): COc1cc(-c2ccnc3cc(-c4ccc(C)cc4)nn23)cc(OC)c1OC
- pIC50 [1]: 7.32
- Activity [2]: 38.6%
- Activity [3]: Non-Toxic
- pIC50 [4]: 8.52
- half-life at 0.5 µM [5]: 2.08 h
- inhibition [6]: Active
- pIC50 [7]: 7.68
- pIC50 [8]: 5.68
- pIC50 [9]: 5.68
- Activity [10]: Non-Toxic
- Activity [11]: Active
- half-life at 0.5 µM [12]: 2 h
- pIC50 [13]: 5.68
- pIC50 [14]: 5.80
- pIC50 [15]: 7.33
- pIC50 [16]: 7.68
- Activity [17]: 40.1%
- Activity [18]: 77.4%
- inhibition [19]: Active
- Activity [20]: Active
- Activity [21]: 74.5%
- Activity [22]: Non-Toxic
- inhibition [23]: Active
